Test [1] deals with T1, Thromboxane A2 receptor (Homo sapiens) (UniProt P21731).
T1 sequence (whole entry): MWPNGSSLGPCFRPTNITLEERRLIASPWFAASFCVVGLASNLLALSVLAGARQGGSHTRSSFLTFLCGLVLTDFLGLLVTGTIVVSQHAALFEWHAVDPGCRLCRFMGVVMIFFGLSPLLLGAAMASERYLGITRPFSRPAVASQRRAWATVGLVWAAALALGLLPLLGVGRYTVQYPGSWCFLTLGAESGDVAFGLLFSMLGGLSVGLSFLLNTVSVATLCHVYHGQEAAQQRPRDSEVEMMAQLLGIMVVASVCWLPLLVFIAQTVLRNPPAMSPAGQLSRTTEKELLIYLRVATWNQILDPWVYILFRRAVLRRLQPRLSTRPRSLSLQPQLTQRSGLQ
In words: Displacement of [3H]SQ29,548 from TPalpha receptor (short isoform) expressed in COS7 cells at 1 uM. It counts as cell-based. To be noted: COS-7. A general note: Displacement assays read how much labelled ligand stays bound in the presence of the test substance.

In test [2] the target is T1, Thromboxane A2 receptor (Homo sapiens). In words: Displacement of [3H]SQ-29548 from TPbeta receptor (long isoform) expressed in COS7 cells at 1 uM. It counts as cell-based. The following applies: COS-7.
Test [3] shares this target. In words: Selectivity index, IC50 for TPalpha/IC50 for TPbeta in HEK293 cells. It counts as functional, cell-based. In a few lines:
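Ratio of IC50 TPα to IC50 TPβ, both from the calcium assay in stably transfected HEK293 cells. Fluo-4-loaded cells were preincubated 10 min with compound (10^-5 to 10^-8 M), then stimulated with 1 µM U46619. IC50 is the concentration inhibiting 50% of the [Ca2+]i rise.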

For test [4], the target named is T2, Thromboxane A2 receptor (Homo sapiens, UniProt P21731).
T2 sequence (P21731 whole entry): T1 sequence (whole entry)
The test can be described thus: Activity at TPbeta (long isoform) receptor expressed in HEK293 cells assessed as ability to antagonize U46619-mediated calcium ion mobilization. It counts as functional, cell-based. In a few lines: (§1)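 HEK293 cells stably overexpressing human TPα or TPβ. Cells were loaded 1 h with Fluo-4/AM (5 µg/mL) and washed in Krebs-HEPES pH 7.4 (150 000 cells/well). Compound (10^-5 to 10^-8 M final) was added 10 min before 1 µM U46619. Fluo-4 signal was calibrated by Triton X-100 and then EGTA (Kd 385 nM) for [Ca2+]i. IC50 is the concentration halving the [Ca2+]i rise.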

Test [5] concerns the target T1, Thromboxane A2 receptor (Homo sapiens). The test can be described thus: Displacement of [3H]SQ29,548 from TPalpha receptor (short isoform) expressed in COS7 cells at 1 nM. To be noted: COS-7.
The target is the same in test [6]. The test can be described thus: Displacement of [3H]SQ-29548 from TPbeta receptor (long isoform) expressed in COS7 cells at 1 nM. To be noted: COS-7.
Test [7] deals with T2, Thromboxane A2 receptor. In words: Activity at TPalpha (short isoform) receptor expressed in HEK293 cells assessed as ability to antagonize U46619-mediated calcium ion mobilization. It counts as functional, cell-based. In a few lines:
as §1

The target in test [8] is T1, Thromboxane A2 receptor (Homo sapiens). The test can be described thus: Selectivity index, IC50 for TPalpha/IC50 for TPbeta in COS7 cells. It counts as cell-based. To be noted: COS-7. In a few lines: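 Binding used 5 × 10^5 cells in 25 mM HEPES/125 mM NaCl/10 µM indomethacin, pH 7.4, with 10 nM [3H]SQ29,548 and compound at 10^-6 to 10^-11 M, in triplicate, for 30 min at 37 °C. Nonspecific binding: 10 µM unlabeled SQ29,548. Bound ligand was counted after filtration. Index = IC50 TPα/IC50 TPβ.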

For test [9], the target named is T2, Thromboxane A2 receptor. In words: Displacement of [3H]SQ29,548 from TPalpha receptor (short isoform) expressed in COS7 cells.
Test [10] has as its target T2, Thromboxane A2 receptor. The test can be described thus: Displacement of [3H]SQ-29548 from TPbeta receptor (long isoform) expressed in COS7 cells.

As for `CCC(C)NC(=O)NS(=O)(=O)c1cc([N+](=O)[O-])ccc1Nc1ccc(C)cc1` (configuration not stated), the results for the Activity in test [1] and in test [2] were 40.7% and 40.4%, respectively.

Turning to `Cc1ccc(Oc2ccc([N+](=O)[O-])cc2S(=O)(=O)NC(=O)NC2CCCCC2)cc1`, the values for the Ratio IC50 in [3] and in test [8] were 8.56 and 1.93, respectively. The IC50 at Thromboxane A2 receptor [4] is 70.2 nM; on Thromboxane A2 receptor [7], 601 nM; on Thromboxane A2 receptor [9] it was 1.52 nM; at Thromboxane A2 receptor [10] it was 0.79 nM. For the same molecule, the Activity in test [5] came to 49.8%; in test [6], 51.9%.

`CCCCCNC(=O)NS(=O)(=O)c1cc([N+](=O)[O-])ccc1Nc1ccc(Br)c(C)c1`: the Ratio IC50 in test [3] was 2.92; in test [8] it was 3.11. In addition, the IC50 at Thromboxane A2 receptor [4] turned out to be 43.2 nM; on Thromboxane A2 receptor [7], 126 nM; on Thromboxane A2 receptor [9], 1.82 nM; on Thromboxane A2 receptor [10], 0.58 nM. The Activity was 32.1% in test [5] and 49.9% in [6].

`CCCCCCNC(=O)NS(=O)(=O)c1cc([N+](=O)[O-])ccc1NC1CCCCC1`: the Ratio IC50 came to 1.76 in test [3] and 0.67 in test [8]. The IC50 on Thromboxane A2 receptor [4] stood at 46.2 nM; on Thromboxane A2 receptor [7], 81.2 nM; on Thromboxane A2 receptor [9], 0.71 nM; on Thromboxane A2 receptor [10], 1.07 nM. Also, the Activity in test [5] is 44.2%; in test [6], 42.5%.

On to `Cc1cccc(C)c1Nc1ccc([N+](=O)[O-])cc1S(=O)(=O)NC(=O)NC(C)(C)C`, for which the Ratio IC50 in [3] is 1.85; in [8], 1.4. Also, the IC50 at Thromboxane A2 receptor [4] turned out to be 30.8 nM; at Thromboxane A2 receptor [7] it was 56.9 nM; on Thromboxane A2 receptor [9], 0.78 nM; at Thromboxane A2 receptor [10] it was 0.56 nM. Besides, the Activity in [5] was determined as 46.4%; in test [6] it was 46.3%.

On to `CCC(C)NC(=O)NS(=O)(=O)c1cc([N+](=O)[O-])ccc1Nc1c(C)cccc1C` (configuration not stated), for which the Activity amounted to 48.4% in [1] and 42.5% in test [2].

As for `CCCCCNC(=O)NS(=O)(=O)c1cc([N+](=O)[O-])ccc1Nc1cccc(C)c1`, the results for the Ratio IC50 in test [3] and in test [8] were 1.33 and 0.23, respectively. Moreover, the IC50 worked out at 45.5 nM on Thromboxane A2 receptor [4], 60.4 nM at Thromboxane A2 receptor [7], 1.01 nM at Thromboxane A2 receptor [9] and 4.43 nM at Thromboxane A2 receptor [10]. In addition, the Activity in [5] was determined as 48.5%; in test [6] it was 35.8%.

On to `Cc1ccc(Nc2ccc([N+](=O)[O-])cc2S(=O)(=O)NC(=O)NCc2ccccc2)cc1`, for which the Ratio IC50 in test [3] was determined as 1.43; in [8], 1.62. Also, the IC50 on Thromboxane A2 receptor [4] is 45 nM; on Thromboxane A2 receptor [7] it was 64.5 nM; on Thromboxane A2 receptor [9] it was 1.9 nM; on Thromboxane A2 receptor [10], 1.17 nM. The Activity in test [5] was 32.9%; in test [6], 49.3%.

By IC50 is commonly meant the concentration that inhibits the measured activity by half.

(Values after ChEMBL document CHEMBL1148650, “Synthesis and pharmacological evaluation of novel nitrobenzenic thromboxane modulators as antiplatelet agents acting on both the alpha and beta isoforms of the human thromboxane receptor” (J Med Chem, 2006).)
